Experimental findings from ChEMBL document CHEMBL1140400, “Synthesis and anthelmintic properties of arylquinolines with activity against drug-resistant nematodes” (2005) are described below.

Holding throughout (format): functional
The test system of test [1] is Haemonchus contortus. In words: Lethal dose against Haemonchus contortus using NemaTox assay. The gist of the method:
(§1)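 Larval development assay in agar matrix: 80–100 nematode eggs per well with compound at twofold serial dilutions from 100 μg/mL downward; wells supplemented with nutrient medium, incubated at 26 °C until control larvae reached the L3 stage. Day 5 qualitative larval assessment; LD99 taken as lowest concentration inhibiting development in 99% of larvae present.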

Test [2] deals with Haemonchus contortus. In words: Lethal dose against Haemonchus contortus CAVR (ivermectin resistant) using NemaTox assay. The gist of the method: as §1
Test [3] deals with Haemonchus contortus. In words: Lethal dose against Haemonchus contortus VSRG (benzimidazole resistant) using NemaTox assay. The gist of the method:
as §1

Test [4] relates to Haemonchus contortus. Kind of test: Lethal dose against Haemonchus contortus Lawes ( levamisole and benzimidazole resistant) using NemaTox assay. The gist of the method: as §1
The test system of test [5] is Teladorsagia circumcincta. In words: Lethal dose against Ostertagia circumcincta using NemaTox assay. The gist of the method: as §1
Test [6] relates to Trichostrongylus colubriformis. Kind of test: Lethal dose against Trichostrongylus colubriformis using NemaTox assay. The gist of the method: as §1
Test [7] has as its system Haemonchus contortus. In words: Lethal dose against Haemonchus contortus (susceptible) using NemaTox assay. The gist of the method: as §1

As to `COc1cc(Cl)nc2ccccc12`, the LD99 in test [1] was determined as 25 µg/mL.
Consider `COc1cc(OC)c2cc(Cl)ccc2n1`, for which the LD99 in test [2] was determined as 6.3 µg/mL; in test [3] it was 13 µg/mL; in test [4], 8.8 µg/mL; in test [1], 12.5 µg/mL; in test [5], 13 µg/mL; in test [6] it was 25 µg/mL. The LD99 in test [7] was determined as 13 µg/mL.
Turning to `COc1nc2ccccc2c(OC)c1-c1ccccc1`, in test [1], the LD99 worked out at 25 µg/mL.
In test [1], `COc1cc(OC)c2c(C)cc(C)cc2n1` yielded an LD99 of 25 µg/mL.
For `COc1cc(OC)c2cccc(-c3ccccc3)c2n1`, the LD99 in test [2] worked out at 3.1 µg/mL; in test [3], 4.4 µg/mL; in test [4], 6.3 µg/mL; in test [1], 12.5 µg/mL; in test [5], 6.3 µg/mL; in test [6], 50 µg/mL. Moreover, the LD99 in test [7] was found to be 6.3 µg/mL.
`COc1ccc(-c2cccc3c(OC)cc(OC)nc23)cc1`: the LD99 in test [2] worked out at 3.1 µg/mL; in test [3], 6.3 µg/mL; in test [4], 3.1 µg/mL; in test [1] it was 12.5 µg/mL; in test [5], 3.1 µg/mL; in test [6], 6.3 µg/mL. Besides, in test [7], the LD99 came out at 6.3 µg/mL.
On to `COc1ccc(-c2ccc3nc(OC)cc(OC)c3c2)cc1`, for which the LD99 is 1.6 µg/mL in test [2]; 2.2 µg/mL in test [3]; 1.6 µg/mL in test [4]; 3.1 µg/mL in test [1]; 3.1 µg/mL in test [5]; 3.1 µg/mL in test [6]. Moreover, in test [7], the LD99 stood at 3.1 µg/mL.
Turning to `COc1cc(OC)c2cc(-c3ccccc3)ccc2n1`, the LD99 in test [2] came to 3.1 µg/mL; in test [3] it was 3.1 µg/mL; in test [4], 3.1 µg/mL; in test [1] it was 3.1 µg/mL; in test [5] it was 3.1 µg/mL; in test [6] it was 6.3 µg/mL. This compound also had an LD99 in test [7] of 3.1 µg/mL.
As to `c1ccc([C@H]2CN3CCSC3=N2)cc1` [LEVAMISOLE], the LD99 in test [2] is 0.78 µg/mL; in test [3], 1.6 µg/mL; in test [4], above 100 µg/mL; in test [7], 1.6 µg/mL.
Regarding `c1ccc2[nH]c(-c3cscn3)nc2c1` [THIABENDAZOLE], the LD99 in test [2] was 0.16 µg/mL; in test [3], 5 µg/mL; in test [4] it was 5 µg/mL; in test [7] it was 0.16 µg/mL.
